Measurements as given in article PMC7080202 (Medicinal Chemistry Research, 2013).
Like-named read-outs stand apart in the source and are kept apart here.

How the values were obtained:
[1] = system: Vero cell cultures; experiment: Cytotoxicity; assay type: cell-based
Summary of the method: (§1)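 Cell cultures incubated with varying concentrations of test compound, then examined by microscopy. MCC is the lowest concentration that causes a microscopically detectable alteration of normal cell morphology. HEL, Vero and HeLa lines were monitored regularly for mycoplasma and found free of it.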

[2] = system: Herpes simplex virus-1TK-KOS ACV^r; experiment: microbe, parasite or virus in culture; assay type: cell-based, herpes simplex virus type 1; settings: read-out: EC50 Herpes simplex virus-1TK-KOS ACV^r
[3] = system: Influenza A H1N1 subtype; experiment: Anti-influenza virus activity, influenza A H1N1 in MDCK cells; assay type: cell-based, influenza A virus A/Puerto Rico/8/34 (H1N1); settings: for EC50: read-out: Antiviral EC50 Influenza A H1N1 subtype MTS, MDCK cells, MTS; for anti-influenza activity (in words): H1N1, H3N2 and influenza B, below the non-toxic concentration of 100 µM
[4] = system: Punta Toro virus; experiment: microbe, parasite or virus in culture; assay type: cell-based; settings: read-out: Antiviral activity EC50 Punta Toro virus
[5] = system: Vaccinia virus; experiment: microbe, parasite or virus in culture; assay type: cell-based; settings: read-out: EC50 Vaccinia virus
[6] = system: Vesicular stomatitis virus; assay type: cell-based; settings: read-out: Antiviral activity EC50 Vesicular stomatitis virus
[7] = system: Influenza B; experiment: Anti-influenza virus activity, influenza B in MDCK cells; assay type: cell-based, influenza B virus B/Hong Kong/5/72
[8] = system: Crandell-Rees feline kidney cells; experiment: Cytotoxicity; assay type: cell-based
[9] = system: Coxsackie virus B4; experiment: microbe, parasite or virus in culture; assay type: cell-based; settings: read-out: Antiviral activity EC50 Coxsackie virus B4
[10] = system: Vesicular stomatitis virus; experiment: microbe, parasite or virus in culture; assay type: cell-based; settings: read-out: EC50 Vesicular stomatitis virus
[11] = system: Human embryonic lung cell cultures; experiment: Cytotoxicity; assay type: cell-based
Summary of the method: as §1

[12] = system: Feline herpes virus; experiment: Antiviral CPE assay, feline herpes virus in CRFK cells; assay type: cell-based; settings: read-out: EC50 Feline herpes virus
[13] = system: Para-influenza-3 virus; experiment: organism not typed; assay type: cell-based, parainfluenza-3 virus; settings: read-out: Antiviral activity EC50 Para-influenza-3 virus
[14] = system: HeLa cell cultures; experiment: Cytotoxicity; assay type: cell-based
Summary of the method: as §1

[15] = system: MDCK cells; settings: for Cytotoxicity Minimum cytotoxic concentration: microscopically detectable alteration of normal cell morphology; for CC50: read-out: Cytotoxicity CC50, MTS assay
[16] = system: Influenza A H3N2 subtype; experiment: Anti-influenza virus activity, influenza A H3N2 in MDCK cells; assay type: cell-based, influenza A virus A/Hong Kong/7/87 (H3N2); settings: read-out: Antiviral EC50 Influenza A H3N2 subtype MTS
[17] = system: Sindbis virus; experiment: microbe, parasite or virus in culture; assay type: cell-based; settings: read-out: Antiviral activity EC50 Sindbis virus
[18] = system: Reovirus-1; experiment: organism not typed; assay type: cell-based; settings: read-out: Antiviral activity EC50 Reovirus-1
[19] = system: Herpes simplex virus-2 (G); experiment: microbe, parasite or virus in culture; assay type: cell-based, herpes simplex virus type 2; settings: read-out: EC50 Herpes simplex virus-2 (G)
[20] = system: Coxsackie virus B4; experiment: microbe, parasite or virus in culture; assay type: cell-based; settings: read-out: Antiviral activity EC50 Coxsackie virus B4; remark: listed apart in the source
[21] = system: Herpes simplex virus-1 (KOS); experiment: microbe, parasite or virus in culture; assay type: cell-based, herpes simplex virus type 1; settings: read-out: EC50 Herpes simplex virus-1 (KOS)
[22] = system: Feline corona virus; experiment: Antiviral CPE assay, feline corona virus in CRFK cells; assay type: cell-based, feline coronavirus (FIPV); settings: read-out: EC50 Feline corona virus; CRFK cell culture
[23] = system: Cytomegalovirus AD-169 strain; assay type: cell-based, human cytomegalovirus; settings: both strains of HCMV (AD-169 and Davis)
[24] = in vitro; settings: dog
[25] = system: Cytomegalovirus Davis strain; experiment: microbe, parasite or virus in culture; assay type: cell-based; settings: Human betaherpesvirus 5, HEL, read-out: EC50 Cytomegalovirus Davis strain
[26] = read-out: Antiviral EC50 Influenza B MTS, MDCK cells, MTS

1-({[4-(dimethylamino)phenyl]methylidene}amino)-3-{[(3Z)-2-oxo-2,3-dihydro-1H-indol-3-ylidene]amino}thiourea [4c]
>100 µM: Minimum cytotoxic concentration [1] | Minimum cytotoxic concentration [8] | Minimum cytotoxic concentration [14]
> 100 µM: EC50 ([2]; HEL cell culture) | EC50 [3] | EC50 ([4]; Vero cell cultures) | EC50 [5] | EC50 [6] | EC50 [7, 26] | EC50 ([9]; Vero cell cultures) | EC50 [10] | EC50 ([12]; CRFK cell culture) | EC50 [13] | CC50 [15] | EC50 [16] | EC50 ([17]; Vero cell cultures) | EC50 ([18]; Vero cell cultures) | EC50 ([19]; HEL cell culture) | EC50 ([20]; HeLa cell cultures) | EC50 ([21]; HEL cell culture) | EC50 [22]
≥100 µM: Minimum cytotoxic concentration [11]
>100: Cytotoxicity Minimum cytotoxic concentration [15]

1-{[(3,4-Dimethoxyphenyl)methylidene]amino}-3-{[(3Z)-2-oxo-2,3-dihydro-1H-indol-3-ylidene]amino}thiourea [4f]
37 ± 8.75 µM: EC50 [7, 26]
>100 µM: Minimum cytotoxic concentration [14]
some activity: anti-influenza activity (in words) [3]
> 100 µM: EC50 [6] | EC50 ([12]; CRFK cell culture) | CC50 [15] | EC50 ([20]; HeLa cell cultures) | EC50 [22]
> 20 µM: EC50 ([2]; HEL cell culture) | EC50 ([4]; Vero cell cultures) | EC50 [5] | EC50 ([9]; Vero cell cultures) | EC50 [10] | EC50 [13] | EC50 ([17]; Vero cell cultures) | EC50 ([18]; Vero cell cultures) | EC50 ([19]; HEL cell culture) | EC50 ([21]; HEL cell culture)
100 µM: Minimum cytotoxic concentration [8] | Minimum cytotoxic concentration [11]
27 ± 7.3 µM: EC50 [16]
≥20 µM: Minimum cytotoxic concentration [1]
>100: Cytotoxicity Minimum cytotoxic concentration [15]
37 ± 25 µM: EC50 [3]

1-{[(4-Chlorophenyl)methylidene]amino}-3-{[(3Z)-2-oxo-2,3-dihydro-1H-indol-3-ylidene]amino}thiourea [4e]
>100: Cytotoxicity Minimum cytotoxic concentration [15]
>100 µM: Minimum cytotoxic concentration [1] | Minimum cytotoxic concentration [8] | Minimum cytotoxic concentration [14]
100 µM: Minimum cytotoxic concentration [11]
> 100 µM: EC50 ([2]; HEL cell culture) | EC50 [3] | EC50 ([4]; Vero cell cultures) | EC50 [5] | EC50 [6] | EC50 [7, 26] | EC50 ([9]; Vero cell cultures) | EC50 [10] | EC50 ([12]; CRFK cell culture) | EC50 [13] | CC50 [15] | EC50 [16] | EC50 ([17]; Vero cell cultures) | EC50 ([18]; Vero cell cultures) | EC50 ([19]; HEL cell culture) | EC50 ([20]; HeLa cell cultures) | EC50 ([21]; HEL cell culture) | EC50 [22]

1-{[(4-Nitrophenyl)methylidene]amino}-3-{[(3Z)-2-oxo-2,3-dihydro-1H-indol-3-ylidene]amino}thiourea [4d]
100 µM: Minimum cytotoxic concentration [1] | Minimum cytotoxic concentration [11]
>100: Cytotoxicity Minimum cytotoxic concentration [15]
> 100 µM: EC50 ([2]; HEL cell culture) | EC50 [3] | EC50 [5] | EC50 [6] | EC50 [7, 26] | EC50 [10] | EC50 ([12]; CRFK cell culture) | CC50 [15] | EC50 [16] | EC50 ([19]; HEL cell culture) | EC50 ([20]; HeLa cell cultures) | EC50 ([21]; HEL cell culture) | EC50 [22]
> 20 µM: EC50 ([4]; Vero cell cultures) | EC50 ([9]; Vero cell cultures) | EC50 [13] | EC50 ([17]; Vero cell cultures) | EC50 ([18]; Vero cell cultures)
>100 µM: Minimum cytotoxic concentration [8] | Minimum cytotoxic concentration [14]

3-[(1H-indol-3-ylmethylidene)amino]-1-{[(3Z)-2-oxo-2,3-dihydro-1H-indol-3-ylidene]amino}thiourea [4a]
100 µM: Minimum cytotoxic concentration [1]
51 µM: CC50 [15]
60 µM: Minimum cytotoxic concentration [11]
> 20 µM: EC50 ([2]; HEL cell culture) | EC50 ([4]; Vero cell cultures) | EC50 [5] | EC50 [6] | EC50 ([9]; Vero cell cultures) | EC50 [10] | EC50 ([12]; CRFK cell culture) | EC50 [13] | EC50 ([17]; Vero cell cultures) | EC50 ([18]; Vero cell cultures) | EC50 ([19]; HEL cell culture) | EC50 ([20]; HeLa cell cultures) | EC50 ([21]; HEL cell culture) | EC50 [22]
> 4 µM: EC50 [3] | EC50 [7, 26] | EC50 [16]
86 µM: Minimum cytotoxic concentration [8]
20: Cytotoxicity Minimum cytotoxic concentration [15]
≥20 µM: Minimum cytotoxic concentration [14]
moderate activity: antiviral activity against HCMV (in words) [23]

O=C(N/N=C1\C(=O)Nc2ccc([N+](=O)[O-])cc21)N/N=C1\C(=O)Nc2ccc([N+](=O)[O-])cc21 [6d, 1,3-Bis({[(3Z)-5-nitro-2-oxo-2,3-dihydro-1H-indol-3-ylidene]amino})urea]
47 ± 2.5 µM: EC50 ([7]; Influenza B virus, MDCK, read-out: Antiviral EC50 Influenza B Visual CPE score)
>100: Cytotoxicity Minimum cytotoxic concentration [15]
some activity: anti-influenza activity (in words) [3]
> 100 µM: EC50 ([2]; Human alphaherpesvirus 1, HEL) | EC50 ([4]; Punta Toro virus, Vero) | EC50 ([5]; Orthopoxvirus vaccinia, HEL) | EC50 ([9]; Enterovirus B, B4, Vero) | EC50 ([10]; Vesicular stomatitis virus, HEL) | EC50 ([12]; CRFK) | EC50 ([13]; Vero) | CC50 [24] | EC50 ([17]; Sindbis virus, Vero) | EC50 [25] | EC50 ([18]; Vero) | EC50 ([19]; Human alphaherpesvirus 2, HEL) | EC50 ([20]; Enterovirus B, B4, HeLa) | EC50 ([21]; Human alphaherpesvirus 1, HEL)
>100 µM: Minimum cytotoxic concentration [1] | Minimum cytotoxic concentration [8] | Minimum cytotoxic concentration [14]
38 ± 1.3 µM: EC50 ([7]; Influenza B virus, MDCK, read-out: Antiviral EC50 Influenza B MTS)
≥100 µM: Minimum cytotoxic concentration [11]
